Converted amounts (≈) assume the structure as drawn.
Assays:
[1] = Drug distribution in Sprague-Dawley rat ascites fluid measured at 12 hrs; type: ADME, tissue-based, Ascitic fluid; conditions: read-out: Ct
Summary of the method: (§1)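 Sprague–Dawley rats were dosed with TNP-2198. Concentrations were measured in plasma (ng/mL) and in tissues or contents (ng/g) at 0.5, 2, 6, 12 and 24 h after dosing. Values below the limit of quantification are reported as BLOQ.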

Gardnerella vaginalis [2] = test: Resistance development in Gardnerella vaginalis MMX 5973 assessed as mutation prevention concentration using at 4.50 x 10^8 CFU inoculum; type: functional; conditions: dose 0.5 µg/ml
[3] = Drug distribution in Sprague-Dawley rat vaginal tissue measured at 2 hrs; type: ADME, tissue-based, Vagina; conditions: female, read-out: Ct; summary of the method: as §1
[4] = Drug distribution in Sprague-Dawley rat large intestine tissue measured at 6 hrs; type: ADME, tissue-based; conditions: read-out: Ct; summary of the method: as §1
Clostridioides difficile [5] = test: Antibacterial activity against rifampicin/fluoroquinolone-resistant Clostridioides difficile CB1942 harboring rpoBQ489K/gyrAD71Y/T82A mutant measured after 3 days; type: functional; conditions: CB1942, 72 h, time 3 day
Syrian golden hamster = test: Antibacterial activity against Clostridioides difficile UNT-103-1 infected in Syrian hamster assessed as mortality at 5 mg/kg, po administered once a daily for 5 days after 18 hrs post 10 mg/kg clindamycin treatment and measured after 7 to 9 days; type: functional, Mesocricetus auratus; conditions: time 7-9 day
Summary of the method: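 Male Golden Syrian hamsters (80-90 g), housed singly, were gavaged with C. difficile UNT103-1 grown in sporulation medium broth and diluted to OD600 1 in prereduced broth. […] From 18 h later, drug or vehicle was given by oral gavage once daily for 5 days. Survival was recorded through day 21.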

[6] = Drug distribution in Sprague-Dawley rat large intestine content measured at 12 hrs; type: ADME, tissue-based; conditions: read-out: Ct; summary of the method: as §1
Clostridioides difficile [7] = test: Antibacterial activity against fluoroquinolone-resistant Clostridioides difficile CB1939 measured after 3 days; type: functional; conditions: CB1939, 72 h, time 3 day
Actinomyces naeslundii = test: Antibacterial activity against Actinomyces naeslundii ATCC 1210; type: functional
[8] = Drug distribution in Sprague-Dawley rat stomach tissue measured at 2 hrs; type: ADME, tissue-based; conditions: read-out: Ct; summary of the method: as §1
[9] = Drug distribution in Sprague-Dawley rat stomach tissue measured at 0.5 hrs; type: ADME, tissue-based; conditions: read-out: Ct; summary of the method: as §1
[10] = Drug distribution in Sprague-Dawley rat gums measured at 0.5 hrs; type: ADME, tissue-based, Gingiva; conditions: read-out: Ct; summary of the method: as §1
[11] = Half life in C57BL/6 mouse at 5 mg/kg, iv; type: ADME, organism-based; conditions: in vivo
Gardnerella vaginalis [12] = test: Antibacterial activity against Gardnerella vaginalis clinical isolate China; type: functional
Gardnerella vaginalis [13] = test: Resistance development in Gardnerella vaginalis MMX 5973 assessed as spontaneous resistance frequency using at 4.50 x 10^8 CFU inoculum at 0.5 ug/ml; type: functional; conditions: dose 0.5 µg/ml
Summary of the method: (§2)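 Resistant colonies were counted at each drug concentration in two separate tests (test 1, test 2) and averaged. The spontaneous resistance frequency was taken from the mean colony count relative to the inoculum plated. Drug levels tested were 0.5, 1, 2 and 4 µg/mL, and a mutation prevention concentration (MPC) was also reported.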

[14] = Drug distribution in Sprague-Dawley rat vaginal secretion measured at 0.5 hrs; type: ADME, tissue-based, Vaginal fluid; conditions: female, read-out: Ct; summary of the method: as §1
Gardnerella vaginalis [15] = test: Resistance development in Gardnerella vaginalis MMX 5973 assessed as spontaneous resistance frequency using at 4.50 x 10^8 CFU inoculum at 4 ug/ml; type: functional; conditions: dose 4 µg/ml; summary of the method: as §2
Clostridioides difficile [16] = test: Resistance development in Clostridioides difficile MMX 4381 assessed as mutation prevention concentration using at 1.90 x 10^8 CFU inoculum; type: functional; conditions: dose 0.5 µg/ml
Clostridioides difficile [17] = test: Resistance development in Clostridioides difficile MMX 4381 assessed as spontaneous resistance frequency using at 1.23 x 10^9 CFU inoculum at 4 ug/ml; type: functional; conditions: dose 4 µg/ml
Helicobacter pylori [18] = test: Resistance development in Helicobacter pylori MMX 3719 assessed as spontaneous resistance frequency using at 1.90 x 10^8 CFU inoculum at 2 ug/ml; type: functional; conditions: dose 2 µg/ml
Summary of the method: (§3)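 H. pylori MMX 3719 exposed to 0.5, 1, 2 and 4 µg/mL drug with an inoculum of 1.90×10^8 CFU at each level. Two independent tests were run, and resistant colonies were counted and averaged. A spontaneous resistance frequency was reported for each concentration, and the MPC was taken across the concentrations tested.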

[19] = tested on: Porphyromonas asaccharolytica; test: Antibacterial activity against metronidazole-resistant Prevotella asaccharolytica MMX 3552; type: functional
[20] = Drug distribution in Sprague-Dawley rat vaginal tissue measured at 24 hrs; type: ADME, tissue-based, Vagina; conditions: in vivo, BLD = below limit of detection; summary of the method: as §1
[21] = Drug distribution in Sprague-Dawley rat vaginal secretion measured at 6 hrs; type: ADME, tissue-based, Vaginal fluid; conditions: female, read-out: Ct; summary of the method: as §1
Helicobacter pylori [22] = test: Antibacterial activity against rifampicin-resistant Helicobacter pylori CB1903 harboring rpoBD530V mutant measured after 5 days by agar dilution method; type: functional; conditions: CB1903, 120 h, time 5 day
Summary of the method: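 Agar dilution per CLSI. Wild-type ATCC 700392 (CB1531) and its derivatives carry defined resistance determinants. Drugs, alone or in 1:1 molar mixtures, were diluted 2-fold from 100× stocks into Mueller–Hinton agar with aged (≥2 weeks) sheep blood (5% v/v). MIC read after 5 days at 35 °C under microaerobic conditions from a campylobacter gas-generating system.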

[23] = Antibacterial activity against Mobiluncus mulieris ATCC 35243; type: functional
Bacteroides fragilis = test: Antibacterial activity against metronidazole-resistant Bacteroides fragilis MMX 3387; type: functional
Helicobacter pylori [24] = test: Resistance development in Helicobacter pylori MMX 3719 assessed as spontaneous resistance frequency using at 1.90 x 10^8 CFU inoculum at 0.5 ug/ml; type: functional; conditions: dose 0.5 µg/ml; summary of the method: as §3
[25] = Clearance in Beagle dog at 5 mg/kg, iv; type: ADME, organism-based, Canis lupus familiaris; conditions: in vivo
Summary of the method: (§4)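 Plasma PK after single intravenous or oral dosing. Mice C57BL/6 at 5 mg/kg IV or 20 mg/kg PO; Sprague–Dawley rats at 10 mg/kg IV or 50 mg/kg PO; beagle dogs at 5 mg/kg IV or 25 mg/kg PO. AUC reported in ng·h/mL. Clearance from the IV arms in mL/min·kg.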

[26] = Drug distribution in Sprague-Dawley rat stomach content measured at 0.5 hrs; type: ADME, tissue-based; conditions: read-out: Ct; summary of the method: as §1
[27] = AUC in C57BL/6 mouse at 5 mg/kg, iv; type: ADME, organism-based; parameters: dose 5 mg/kg, route iv; conditions: in vivo; summary of the method: as §4
[28] = Drug distribution in Sprague-Dawley rat plasma measured at 2 hrs; type: ADME, cell-free; summary of the method: as §1
Clostridioides difficile [29] = test: Antibacterial activity against rifampicin-resistant Clostridium difficile MMX 3587; type: functional
[30] = Half life in Sprague-Dawley rat at 10 mg/kg, iv; type: ADME, organism-based; conditions: in vivo
[31] = Drug distribution in Sprague-Dawley rat brain measured at 0.5 hrs; type: ADME, tissue-based; conditions: read-out: Ct; summary of the method: as §1
[32] = Oral bioavailability in Beagle dog at 25 mg/kg; type: ADME, organism-based, Canis lupus familiaris; conditions: in vivo
Peptostreptococcus sp. = test: Antibacterial activity against Peptostreptococcus magnus ATCC 14956; type: functional
[33] = Half life in Beagle dog at 5 mg/kg, iv; type: ADME, organism-based, Canis lupus familiaris; conditions: in vivo
Summary of the method: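 Single-dose PK of TNP-2198 was run in C57BL/6 mice (IV 5 mg/kg; PO 20 mg/kg) and beagle dogs (IV 5 mg/kg; PO 25 mg/kg). Terminal half-life (h) was derived from plasma profiles, together with Tmax, Vdss, CL, AUC and oral bioavailability.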

[34] = Drug distribution in Sprague-Dawley rat gums measured at 12 hrs; type: ADME, tissue-based, Gingiva; conditions: read-out: Ct; summary of the method: as §1
Phocaeicola vulgatus = test: Antibacterial activity against metronidazole-resistant Bacteroides vulgatus 3490; type: functional
[35] = Drug distribution in Sprague-Dawley rat vaginal secretion measured at 24 hrs; type: ADME, tissue-based, Vaginal fluid; conditions: female, read-out: Ct; summary of the method: as §1

## CO[C@H]1/C=C/O[C@@]2(C)Oc3c(C)c(O)c4c(c3C2=O)C2=NC3(CCN(CCn5c([N+](=O)[O-])cnc5C)CC3)NC2=C(NC(=O)/C(C)=C\C=C\[C@H](C)[C@H](O)[C@@H](C)[C@@H](O)[C@@H](C)[C@H](OC(C)=O)[C@@H]1C)C4=O [RIFASUTENIZOL]
[1]
  concentration at 12 h: 84.5 ng/g
Gardnerella vaginalis [2]
  Activity: <=0.5 ug ml-1
[3]
  concentration at 2 h: 5900 ng/g
[4]
  concentration at 6 h: 3660 ng/g
Clostridioides difficile [5]
  MIC: 0.06 µg/mL (≈ 0.0636 µM)
Syrian golden hamster
  Activity: 10%
[6]
  concentration at 12 h: 2980 ng/g
Clostridioides difficile [7]
  MIC: ≤ 0.002 µg/mL
Actinomyces naeslundii
  MIC: 0.001 µg/mL (≈ 0.00106 µM)
[8]
  concentration at 2 h: 72500 ng/g
[9]
  concentration at 0.5 h: 113000 ng/g
[10]
  concentration at 0.5 h: 3470 ng/g
[11]
  half-life: 48 min
Gardnerella vaginalis [12]
  MIC: ≤ 0.004 µg/mL
  MIC90: 0.06 µg/mL (≈ 0.0636 µM)
Gardnerella vaginalis [13]
  Activity: <2 10^-9No_unit
[14]
  concentration at 0.5 h: 4190 ng/g
Gardnerella vaginalis [15]
  Activity: <2 10^-9No_unit
Clostridioides difficile [16]
  Activity: 1 µg/mL
Clostridioides difficile [17]
  Activity: <8 10^-9No_unit
Helicobacter pylori [18]
  Activity: <5 10^-9No_unit
[19]
  MIC: 0.008 µg/mL (≈ 0.00847 µM)
[20]
  Ct: Bld
[21]
  concentration at 6 h: 6240 ng/g
Helicobacter pylori [22]
  MIC: 0.125 µg/mL (≈ 0.132 µM)
[23]
  MIC: 0.001 µg/mL (≈ 0.00106 µM)
Bacteroides fragilis
  MIC: 0.015 µg/mL (≈ 0.0159 µM)
Helicobacter pylori [24]
  Activity: <5 10^-9No_unit
[25]
  clearance: 20 mL/min/kg
[26]
  concentration at 0.5 h: 3.26e+06 ng/g
[27]
  AUC: 3760 ng·h/mL
[28]
  concentration at 2 h: 2640 ng/mL
Clostridioides difficile [29]
  MIC: 0.25 µg/mL (≈ 0.265 µM)
[30]
  half-life: 46.2 min
[31]
  concentration at 0.5 h: 114 ng/g
[32]
  bioavailability: 65%
Peptostreptococcus sp.
  MIC: 0.0005 µg/mL (≈ 0.00053 µM)
[33]
  half-life: 234 min
[34]
  concentration at 12 h: 115 ng/g
Phocaeicola vulgatus
  MIC: 0.03 µg/mL (≈ 0.0318 µM)
[35]
  concentration at 24 h: 54.6 ng/g
